{
  "source": "paper PMC3276733",
  "about": "(Journal of Medicinal Chemistry, 2012)",
  "key": {"tadpoles [1]": {"test_system": "tadpoles", "conditions": "cited from earlier work"}, "[2]": {"biological_target": "α1(Q241L)β2γ2L GABAA receptors (Rattus norvegicus, UniProt P62813, Q268L)", "test": "Potentiation of GABA currents in oocytes expressing the steroid-insensitive α1", "type": "cell-based", "conditions": "GABA 2 TM, −70 mV, 4 WT and 4 mutant oocytes"}, "[3]": {"biological_target": "rat α1β2γ2L GABAA receptors expressed in Xenopus laevis oocytes (Rattus norvegicus, UniProt P62813)", "type": "cell-based", "conditions": "2 μM GABA, compound up to 10 μM", "procedure,_shortened": "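Rat α1, β2, γ2L cRNA (equal parts, 20-40 ng total) injected into defolliculated stage V-VI oocytes, which were held at 18 °C in supplemented ND96 (pH 7.4) and recorded 2-5 days later. Two-electrode voltage clamp at −70 mV. Response was the current ratio with/without compound, against 2 μM GABA. Direct gating: 10 μM compound without GABA, as a ratio to the 2 μM GABA current. ≥4 oocytes; SEM.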"}, "tadpoles [4]": {"test_system": "tadpoles", "test": "Tadpole loss of righting reflex", "type": "in vivo", "conditions": "loss of swimming reflex; None = all tadpoles had a swimming response at 10 μM"}, "[5]": {"conditions": "read-out: tadpole LRR EC50, loss of righting reflex, literature values ref 14"}},
  "note": "Read-outs that look alike come from different tables or passages of the source.",
  "data": [
    {"smiles": "C[C@]12CC[C@@H](O)C[C@@H]1CC[C@@H]1[C@@H]2CC[C@]2(C)C(=O)CC[C@@H]12", "note": "[compound 2, androsterone]", "values": [
      {"measurement": "EC50", "setting": "tadpoles [1]; [5]", "result": "3380 ± 900", "unit": "nM"}
    ]},
    {"smiles": "C[C@]12CC[C@@H](O)C[C@@H]1CC[C@@H]1[C@@H]2CC[C@@]2(C)[C@H]1CC[C@@]21CO1", "note": "[compound 3]", "values": [
      {"measurement": "EC50", "setting": "tadpoles [1]; [5]", "result": "1350 ± 10", "unit": "nM"}
    ]},
    {"smiles": "C[C@@]12CC[C@H](O)C[C@H]1C[C@@H](OCc1ccccc1)[C@@H]1[C@@H]2CC[C@@]2(C)C(=O)CC[C@@H]12", "note": "(single isomer, unassigned) [compound ent-6, (3β,5β,7α,8α,9β,10α,13α,14β)-7-Benzyloxy-3-hydroxyandrostan-17-one]", "values": [
      {"measurement": "effect of the α1 Q241L mutation on potentiation of GABA currents", "setting": "[2]; compound 1 TM", "result": "abolishes, completely or nearly completely"}
    ]},
    {"smiles": "C[C@]12CC[C@@H](O)C[C@@H]1CC[C@@H]1[C@@H]2[C@@H](OCc2ccccc2)C[C@@]2(C)[C@H]1CC[C@@]21CO1", "note": "[compound 5, (3α,5α,11β,17β)-Spiro[11-benzyloxyandrostane-17,2′-oxiran]-3-ol]", "values": [
      {"measurement": "effect of the α1 Q241L mutation on potentiation of GABA currents", "setting": "[2]; compound 0.5 TM", "result": "abolishes, completely or nearly completely"}
    ]},
    {"smiles": "C[C@@]12CC[C@H](O)C[C@H]1CC[C@@H]1[C@@H]2CC[C@@]2(C)C(=O)CC[C@@H]12", "note": "(single isomer, unassigned) [compound ent-2, ent-androsterone]", "values": [
      {"measurement": "EC50", "setting": "tadpoles [1]; [5]", "result": "1420 ± 180", "unit": "nM"}
    ]},
    {"smiles": "C[C@]12CC[C@@H](O)C[C@@H]1C[C@H](OCc1ccccc1)[C@@H]1[C@@H]2CC[C@@]2(C)[C@H]1CC[C@@]21CO1", "note": "[compound 7, (3α,5α,7β,17β)-Spiro-[7-Benzyloxyandrostane-17,2′-oxiran]-3-ol]", "values": [
      {"measurement": "effect on GABA-mediated currents", "setting": "[3]", "result": "weakly inhibit"}
    ]},
    {"smiles": "CC(=O)[C@H]1CC[C@H]2[C@@H]3CC[C@H]4C[C@H](O)CC[C@]4(C)[C@H]3CC[C@]12C", "note": "[compound 1, allopregnanolone]", "values": [
      {"measurement": "effect of the α1 Q241L mutation on potentiation of GABA currents", "setting": "[2]; compound 0.5 TM", "result": "eliminates the potentiation"},
      {"measurement": "EC50", "setting": "tadpoles [1]; read-out: Tadpole LSR EC50, loss of swimming reflex, literature values ref 27", "result": "5500 ± 500", "unit": "nM"},
      {"measurement": "EC50", "setting": "tadpoles [1]; read-out: tadpole LRR EC50, loss of righting reflex, literature values ref 27", "result": "420 ± 40", "unit": "nM"}
    ]},
    {"smiles": "C[C@@]12CC[C@H](O)C[C@H]1CC[C@@H]1[C@@H]2CC[C@]2(C)[C@H]1CC[C@]21CO1", "note": "(single isomer, unassigned) [ent-3]", "values": [
      {"measurement": "EC50", "setting": "tadpoles [1]; [5]", "result": "1080 ± 10", "unit": "nM"}
    ]},
    {"smiles": "C[C@@]12CC[C@H](O)C[C@H]1C[C@@H](OCc1ccccc1)[C@@H]1[C@@H]2CC[C@]2(C)[C@H]1CC[C@]21CO1", "note": "(single isomer, unassigned) [compound ent-7, (3β,5β,7α,8α,9β,10α,13α,14β,17α)-Spiro[7-Benzyoxyandrostane-17,2′-oxiran]-3-ol]", "values": [
      {"measurement": "effect of the α1 Q241L mutation on potentiation of GABA currents", "setting": "[2]; compound 0.5 TM", "result": "abolishes, completely or nearly completely"}
    ]},
    {"smiles": "C[C@]12CC[C@@H](O)C[C@@H]1CC[C@@H]1[C@@H]2[C@@H](OCc2ccccc2)C[C@]2(C)C(=O)CC[C@@H]12", "note": "[compound 4, (3α,5α,11β)-11-Benzyloxy-3-hydroxyandrostan-17-one]", "values": [
      {"measurement": "effect of the α1 Q241L mutation on potentiation of GABA currents", "setting": "[2]; compound 1 TM", "result": "abolishes, completely or nearly completely"}
    ]},
    {"smiles": "C[C@]12CC[C@@H](O)C[C@@H]1C[C@H](OCc1ccccc1)[C@@H]1[C@@H]2CC[C@]2(C)C(=O)CC[C@@H]12", "note": "[compound 6, (3α,5α,7β)-7-Benzyloxy-3-hydroxyandrostan-17-one]", "values": [
      {"measurement": "effect on GABA-mediated currents", "setting": "[3]", "result": "weakly inhibit"},
      {"measurement": "Tadpole LSR EC50", "setting": "tadpoles [4]", "result": "None^e"}
    ]},
    {"smiles": "C[C@@]12CC[C@H](O)C[C@H]1CC[C@@H]1[C@@H]2[C@H](OCc2ccccc2)C[C@@]2(C)C(=O)CC[C@@H]12", "note": "(single isomer, unassigned) [compound ent-4, (3β,5β,8α,9β,10α,11α,13α,14β)-11-Benzyloxy-3-hydroxyandrostan-17-one]", "values": [
      {"measurement": "effect on GABA-mediated currents", "setting": "[3]", "result": "weakly inhibit"}
    ]}
  ]
}
